Key:
Format in all cases: functional
Bacillus subtilis = experiment: Antibacterial activity against penicillin-susceptible Bacillus subtilis ATCC 9372 assessed as bacterial growth inhibition incubated for 24 hrs by CLSI protocol based broth microdilution method
Bacillus pumilus = experiment: Antibacterial activity against penicillin-susceptible Bacillus pumilus CMCC 63202 assessed as bacterial growth inhibition by broth dilution method; conditions: time 24 hrs
Method in brief: (§1)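 Broth microdilution in Mueller Hinton broth. A 0.5 McFarland suspension was diluted tenfold, giving an inoculum of 1.5 × 10⁷ cfu/mL. This was added to 2-fold serial compound dilutions from […]. Plates were incubated aerobically at 37 °C for 24 h. MIC was the lowest concentration with no visible turbidity.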

Staphylococcus aureus [1] = experiment: Antibacterial activity against erythromycin-susceptible Staphylococcus aureus ATCC 25923 assessed as bacterial growth inhibition incubated for 24 hrs by CLSI protocol based broth microdilution method
Streptococcus pyogenes [2] = experiment: Antibacterial activity against erythromycin-susceptible Streptococcus pyogenes clinical isolate 1 assessed as bacterial growth inhibition incubated for 24 hrs by CLSI protocol based broth microdilution method
Pseudomonas aeruginosa = experiment: Antibacterial activity against penicillin-susceptible Pseudomonas aeruginosa ATCC27853 assessed as bacterial growth inhibition incubated for 24 hrs by CLSI protocol based broth microdilution method
Escherichia coli = experiment: Antibacterial activity against penicillin-susceptible Escherichia coli ATCC 25922 assessed as inhibition of bacterial growth measured by broth microdilution method; conditions: time 24 hrs; method in brief: as §1
Staphylococcus aureus [3] = experiment: Antibacterial activity against methicillin-resistant Staphylococcus aureus ATCC 43300 assessed as inhibition of bacterial growth by broth microdilution method; conditions: time 24 hrs
Method in brief: (§2)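 Broth microdilution MIC. A 0.5 McFarland suspension was diluted 10-fold and added at 1.5 × 10⁷ cfu/mL to 2-fold dilutions (0.125–64) in Mueller Hinton broth. Incubated aerobically 24 h at 37 °C. MIC was the lowest concentration with no visible turbidity.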

Staphylococcus aureus [4] = experiment: Antibacterial activity against penicillin-resistant Staphylococcus aureus assessed as inhibition of bacterial growth measured by broth microdilution method; conditions: time 24 hrs; method in brief: as §2
Staphylococcus aureus [5] = experiment: Antibacterial activity against Staphylococcus aureus assessed as inhibition of bacterial growth measured by broth microdilution method; conditions: time 24 hrs; method in brief: as §1
[6] = tested on: Staphylococcus epidermidis; experiment: Antibacterial activity against penicillin-resistant Staphylococcus epidermidis assessed as inhibition of bacterial growth measured by broth microdilution method; conditions: time 24 hrs
Streptococcus pyogenes [7] = experiment: Antibacterial activity against erythromycin-resistant Streptococcus pyogenes 2 assessed as bacterial growth inhibition incubated for 24 hrs by CLSI protocol based broth microdilution method

Row | Compound | MIC (Bacillus subtilis) [µg/mL] | MIC (Bacillus pumilus) [µg/mL] | MIC (Staphylococcus aureus [1]) [µg/mL] | MIC (Streptococcus pyogenes [2]) [µg/mL] | MIC (Pseudomonas aeruginosa) [µg/mL] | MIC (Escherichia coli) [µg/mL] | MIC (Staphylococcus aureus [3]) [µg/mL] | MIC (Staphylococcus aureus [4]) [µg/mL] | MIC (Staphylococcus aureus [5]) [µg/mL] | MIC [6] [µg/mL] | MIC (Streptococcus pyogenes [7]) [µg/mL]
1 | Cc1cccc(-c2c3ccccc3[n+](C)c3ccccc23)c1.[I-] | 8 | 16 | 1 | 4 | > 64 | > 64 | 64 | > 64 | 4 | > 64 | 16
2 | CCCCc1ccc(C#Cc2c3ccccc3[n+](C)c3ccccc23)cc1.[I-] | 4 | 2 | 4 | 8 | > 64 | > 64 | 4 | 8 | 4 | 8 | 8
3 | COc1ccc(-c2c3ccccc3[n+](C)c3ccccc23)cc1.[I-] | 8 | 16 | 4 | 8 | > 64 | > 64 | > 64 | > 64 | 8 | > 64 | 16
4 | C[n+]1c2ccccc2c(/C=C/c2ccc(F)cc2)c2ccccc21.[I-] | 2 | 2 | 1 | 0.5 | > 64 | > 64 | 8 | 16 | 2 | 8 | 0.5
5 | C[n+]1c2ccccc2c(-c2ccc(C(F)(F)F)cc2)c2ccccc21.[I-] | 4 | 16 | 1 | 1 | > 64 | > 64 | 4 | 64 | 2 | 32 | 2
6 | CCc1ccc(/C=C/c2c3ccccc3[n+](C)c3ccccc23)cc1.[I-] | 1 | 1 | 0.5 | 0.5 | > 64 | 64 | 2 | 8 | 1 | 4 | 1
7 | COc1ccc(/C=C/c2c3ccccc3[n+](C)c3ccccc23)cc1OC.[I-] | 8 | 1 | 4 | 2 | > 64 | > 64 | 16 | 64 | 8 | 32 | 4
8 | Cc1ccccc1C#Cc1c2ccccc2[n+](C)c2ccccc12.[I-] | 8 | 8 | 4 | 8 | > 64 | > 64 | 4 | 8 | 2 | 16 | 16
9 | COc1cccc(-c2c3ccccc3[n+](C)c3ccccc23)c1.[I-] | 16 | 32 | 4 | 8 | > 64 | > 64 | > 64 | > 64 | 8 | > 64 | 32
10 | Cc1ccc(-c2c3ccccc3[n+](C)c3ccccc23)cc1.[I-] | 4 | 8 | 1 | 4 | > 64 | > 64 | 64 | > 64 | 4 | 64 | 16
11 | C[n+]1c2ccccc2c(/C=C/c2ccc(Cl)cc2)c2ccccc21.[I-] | 2 | 1 | 1 | 1 | > 64 | > 64 | 2 | 4 | 2 | 2 | 1
12 | CCCCCCCNc1c2ccccc2[n+](C)c2ccccc12.[Cl-] | 32 | 32 | 16 | 16 | > 64 | > 64 | 32 | 16 | 16 | 32 | 32
13 | COc1ccccc1/C=C/c1c2ccccc2[n+](C)c2ccccc12.[I-] | 1 | 2 | 0.25 | 0.25 | > 64 | > 64 | 4 | 16 | 1 | 8 | 0.5
14 | C[n+]1c2ccccc2c(-c2ccc(OC(F)(F)F)cc2)c2ccccc21.[I-] | 4 | 8 | 0.5 | 1 | > 64 | > 64 | 2 | 64 | 2 | 32 | 4
15 | COc1ccc(C#Cc2c3ccccc3[n+](C)c3ccccc23)cc1.[I-] | 4 | 4 | 4 | 16 | > 64 | > 64 | 8 | 16 | 4 | 16 | 16
16 | CCOc1ccc(/C=C/c2c3ccccc3[n+](C)c3ccccc23)cc1.[I-] | 2 | 16 | 0.5 | < 0.125 | > 64 | > 64 | 2 | 8 | 1 | 4 | 0.5
17 | C[n+]1c2ccccc2c(Nc2ccc(F)cc2F)c2ccccc21.[Cl-] | > 64 | > 64 | > 64 | > 64 | > 64 | > 64 | > 64 | – | > 64 | > 64 | > 64
18 | O=C(O)c1cn(C2CC2)c2cc(N3CCNCC3)c(F)cc2c1=O [CIPROFLOXACIN] | – | – | – | – | – | – | – | > 64 | – | > 64 | –
19 | C[n+]1c2ccccc2c(Nc2ccccc2)c2ccccc21.[Cl-] | > 64 | > 64 | > 64 | > 64 | > 64 | > 64 | > 64 | – | > 64 | > 64 | > 64
